From ChEMBL document CHEMBL1139535, “Modification of the estrogenic properties of diphenols by the incorporation of ferrocene. Generation of antiproliferative effects in vitro” (J Med Chem, 2005)

Tests used:
[1] = target: T1, Estrogen receptor (Homo sapiens) (UniProt P03372); assay: Relative binding affinity for estrogen receptor 1 (ER-alpha) of lamb uterine cytosol; conditions: Ovis aries; target entry is the homologue from another species
T1 sequence (whole entry): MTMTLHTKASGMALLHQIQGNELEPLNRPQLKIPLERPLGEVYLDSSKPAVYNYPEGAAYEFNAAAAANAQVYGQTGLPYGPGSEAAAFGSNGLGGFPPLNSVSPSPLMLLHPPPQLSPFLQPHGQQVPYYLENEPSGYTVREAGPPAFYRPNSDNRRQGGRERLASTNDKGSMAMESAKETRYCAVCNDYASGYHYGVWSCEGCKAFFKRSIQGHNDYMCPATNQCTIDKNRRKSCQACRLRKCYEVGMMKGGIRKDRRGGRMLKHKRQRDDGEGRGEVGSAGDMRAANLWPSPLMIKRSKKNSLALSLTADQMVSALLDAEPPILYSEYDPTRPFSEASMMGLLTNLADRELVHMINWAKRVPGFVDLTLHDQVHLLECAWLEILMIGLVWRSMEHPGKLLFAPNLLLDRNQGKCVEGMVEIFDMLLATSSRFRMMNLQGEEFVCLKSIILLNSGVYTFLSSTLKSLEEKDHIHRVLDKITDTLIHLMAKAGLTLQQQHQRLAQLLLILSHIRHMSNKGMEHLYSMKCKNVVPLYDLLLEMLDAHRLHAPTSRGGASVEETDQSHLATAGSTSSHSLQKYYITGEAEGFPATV
Method in brief: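 Cytosol from frozen sheep (lamb) uteri in 0.05 M Tris-HCl, 0.25 M sucrose, 0.1% β-mercaptoethanol, pH 7.4. Incubated 3 h at 0°C with 2×10⁻⁹ M [6,7-3H]-estradiol and nine competitor concentrations. Bound and free separated by protamine sulfate precipitation. 50% displacement concentration from logit plot; RBA relative to estradiol = 100%; mean of at least two experiments.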

[2] = Relative binding affinity for purified estrogen receptor 1 (ER-alpha)
Method in brief: (§1)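 Incubated 3 h at 0°C with 2×10⁻⁹ M [3H]-estradiol plus nine competitor levels. Protamine sulfate separation, logit analysis of 50% displacement. RBA vs estradiol (100%); mean of at least two experiments.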

[3] = Partition coefficient (logP); format: physicochemical; conditions: octanol/water
Method in brief: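 Reversed-phase HPLC on a C-8 column. Capacity factors k' extrapolated to 100% aqueous component to give k'w; logPo/w = 0.13418 + 0.98452 log k'w.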

[4] = target: Estrogen receptor beta (Homo sapiens) (UniProt Q92731); assay: Relative binding affinity for estrogen receptor 2 (ER-beta); method in brief: as §1
Sequence of Estrogen receptor beta (Homo sapiens) (Q92731 whole entry): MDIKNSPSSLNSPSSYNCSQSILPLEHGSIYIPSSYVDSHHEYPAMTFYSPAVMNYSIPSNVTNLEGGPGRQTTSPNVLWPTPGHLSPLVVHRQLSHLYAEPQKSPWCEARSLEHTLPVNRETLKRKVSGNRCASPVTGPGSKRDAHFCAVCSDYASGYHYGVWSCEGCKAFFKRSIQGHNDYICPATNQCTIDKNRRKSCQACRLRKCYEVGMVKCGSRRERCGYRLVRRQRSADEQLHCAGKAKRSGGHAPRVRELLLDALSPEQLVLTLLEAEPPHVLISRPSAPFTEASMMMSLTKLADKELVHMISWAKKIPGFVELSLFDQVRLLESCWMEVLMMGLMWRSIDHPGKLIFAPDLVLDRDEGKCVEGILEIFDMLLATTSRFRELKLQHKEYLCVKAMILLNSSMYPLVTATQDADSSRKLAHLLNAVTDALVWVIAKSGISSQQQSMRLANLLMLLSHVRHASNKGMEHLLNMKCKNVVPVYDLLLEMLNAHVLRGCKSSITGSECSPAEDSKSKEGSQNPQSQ

- RBA [1]: 6.8%
- RBA [2]: 47.5%
- logP [3]: 4.4
- RBA [4]: 101%
SMILES: CCC(=C(c1ccc(O)cc1)c1ccc(O)cc1)c1ccccc1
